This passage reports Activity, inhibition and IC50 results from ChEMBL document CHEMBL1153852, “Steroidal lactones as inhibitors of 17beta-hydroxysteroid dehydrogenase type 5: chemical synthesis, enzyme inhibitory activity, and assessment of estrogenic and androgenic activities” (Eur J Med Chem, 2009).

The species entered for assay [1] is Mus musculus. Briefly: Androgenic activity in mouse SC115 cells expressing androgen receptor assessed as DHT-induced cell proliferation at 0.1 uM after 10 days relative to DHT. In kind it is functional, cell-based. In a few lines: (§1)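 SC115 Shionogi clone selected for DHT sensitivity, in MEM with 2% dextran-charcoal-treated FCS, seeded at 20,000 cells/well. After 24 h the medium is renewed and lactones added at 0.1 and 1, without DHT. Final ethanol is 0.01%. Cells are grown 10 days at 37 °C in 5% CO2, with medium changed every 3–4 days. DNA is measured by DABA fluorescence; DHT-stimulated growth is set to 100%.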

Assay [2] is filed under the species Mus musculus. The assay can be described thus: Androgenic activity in mouse SC115 cells expressing androgen receptor assessed as DHT-induced cell proliferation at 1 uM after 10 days relative to DHT. In kind it is functional, cell-based. In a few lines: as §1
A short description of assay [3]: Antiandrogenic activity in mouse SC115 cells expressing androgen receptor assessed as inhibition of DHT-induced cell proliferation at 1 uM after 10 days relative to DHT. Particulars: 240 h. In kind it is functional. In a few lines:
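SC115 Shionogi clone chosen for high DHT sensitivity; plated at 20,000 cells/well in MEM with 2% dextran-coated charcoal-treated FCS. After 24 h, medium changed and compound (0.1 or 1 μM) added with 0.3 nM DHT; ethanol 0.01% final. 10 days at 37 °C, medium changed every 3–4 days. Growth read as DNA content (DABA fluorescence); DHT-stimulated growth set to 100%; triplicates, mean ± SEM.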

For assay [4], the target named is T1, Aldo-keto reductase family 1 member C3 (Homo sapiens) (UniProt P42330).
T1 sequence (whole entry): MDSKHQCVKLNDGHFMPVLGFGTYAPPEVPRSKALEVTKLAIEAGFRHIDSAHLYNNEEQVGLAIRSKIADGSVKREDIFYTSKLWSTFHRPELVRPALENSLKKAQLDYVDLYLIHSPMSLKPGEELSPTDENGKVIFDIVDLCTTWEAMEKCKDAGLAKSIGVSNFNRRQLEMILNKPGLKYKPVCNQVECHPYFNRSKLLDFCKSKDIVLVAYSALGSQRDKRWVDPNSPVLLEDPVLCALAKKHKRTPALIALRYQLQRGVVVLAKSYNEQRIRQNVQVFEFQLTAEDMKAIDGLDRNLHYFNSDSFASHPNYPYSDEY
The assay can be described thus: Inhibition of human 17beta-HSD5 expressed in HEK293 cells assessed as enzyme-mediated transformation of [14C]-4-androstene-3,17-dione in to [14C]-testosterone at 0.3 uM after 18 hrs. In kind it is cell-based. In a few lines:
(§2)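 Intact HEK-293 cells stably over-expressing human 17β-HSD5, in freshly changed culture medium. [14C]-4-androstene-3,17-dione is added at 100 nM with inhibitor from an ethanolic solution; controls get ethanol only. After 18 h the conversion to [14C]-T is measured.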

Assay [5] addresses T1, Aldo-keto reductase family 1 member C3 (Homo sapiens). Briefly: Inhibition of human 17beta-HSD5 expressed in HEK293 cells assessed as enzyme-mediated transformation of [14C]-4-androstene-3,17-dione in to [14C]-testosterone at 3 uM after 18 hrs. In kind it is cell-based. In a few lines: as §2
The target in assay [6] is T2, Aldo-keto reductase family 1 member C3 (Homo sapiens, UniProt P42330).
T2 sequence (P42330 whole entry): T1 sequence (whole entry)
The assay can be described thus: Inhibition of human 17beta-HSD5 expressed in HEK293 cells assessed as enzyme-mediated transformation of [14C]-4-androstene-3,17-dione in to [14C]-testosterone after 18 hrs. In kind it is cell-based. In a few lines: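 Intact HEK-293 cells stably over-expressing human 17β-HSD5, in fresh culture medium. [14C]-4-androstene-3,17-dione 0.1 μM with inhibitor added in ethanol (ethanol alone as control), 18 h.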

Assay [7] has as its target T3, 17-beta-hydroxysteroid dehydrogenase type 1 (Homo sapiens) (UniProt P14061).
T3 sequence (whole entry): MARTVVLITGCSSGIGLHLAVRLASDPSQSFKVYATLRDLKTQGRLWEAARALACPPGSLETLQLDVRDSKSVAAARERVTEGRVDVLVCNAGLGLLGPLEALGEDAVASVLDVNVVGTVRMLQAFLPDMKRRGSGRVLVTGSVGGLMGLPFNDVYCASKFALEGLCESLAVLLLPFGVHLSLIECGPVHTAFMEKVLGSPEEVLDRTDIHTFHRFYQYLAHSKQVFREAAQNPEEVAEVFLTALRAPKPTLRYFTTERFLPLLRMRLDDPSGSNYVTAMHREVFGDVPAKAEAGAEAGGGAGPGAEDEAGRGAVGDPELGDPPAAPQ
Briefly: Inhibition of human 17beta-HSD1 expressed in HEK293 cells assessed as enzyme-mediated transformation of [14C]-E1 in to [14C]-E2 at 0.1 uM. In kind it is cell-based.

In assay [8] the target is T3, 17-beta-hydroxysteroid dehydrogenase type 1 (Homo sapiens). Briefly: Inhibition of human 17beta-HSD1 expressed in HEK293 cells assessed as enzyme-mediated transformation of [14C]-E1 in to [14C]-E2 at 1 uM. The class given is cell-based.
Assay [9] deals with T4, 17-beta-hydroxysteroid dehydrogenase type 3 (Homo sapiens) (UniProt P37058).
T4 sequence (whole entry): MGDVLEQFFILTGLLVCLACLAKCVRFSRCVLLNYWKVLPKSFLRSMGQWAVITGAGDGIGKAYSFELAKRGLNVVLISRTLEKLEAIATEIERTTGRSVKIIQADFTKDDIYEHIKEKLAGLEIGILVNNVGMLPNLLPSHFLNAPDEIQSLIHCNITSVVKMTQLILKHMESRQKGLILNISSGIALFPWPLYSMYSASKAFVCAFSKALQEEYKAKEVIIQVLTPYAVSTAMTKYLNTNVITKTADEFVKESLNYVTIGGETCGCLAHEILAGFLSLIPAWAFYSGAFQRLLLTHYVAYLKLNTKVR
The assay can be described thus: Inhibition of human 17beta-HSD3 expressed in HEK293 cells assessed as enzyme-mediated transformation of [14C]-4-androstene-3,17-dione in to [14C]-testosterone at 0.1 uM. In kind it is cell-based.

In assay [10] the target is T4, 17-beta-hydroxysteroid dehydrogenase type 3 (Homo sapiens). Briefly: Inhibition of human 17beta-HSD3 expressed in HEK293 cells assessed as enzyme-mediated transformation of [14C]-4-androstene-3,17-dione in to [14C]-testosterone at 1 uM. In kind it is cell-based.
Assay [11] relates to ZR-75-1. The assay can be described thus: Estrogenic activity in human ZR-75-1 cells expressing estrogen receptor assessed as estrogen-induced cell proliferation at 0.03 uM after 9 days relative to estrogen. In kind it is functional, cell-based. In a few lines: (§3)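 ZR-75-1 cells are resuspended in phenol red-free RPMI 1640 with 5% dextran-charcoal-treated FBS and seeded at 10,000 cells/well. After 3 days of adhesion, lactones from ethanol stocks are added alone or with E2 (0.1 nM). Cells grow 9 days at 37 °C in 5% CO2, with medium changed every 2–3 days. DNA is measured by DABA fluorescence; E2-induced growth is set to 100%.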

For assay [12], the system named is ZR-75-1. Briefly: Estrogenic activity in human ZR-75-1 cells expressing estrogen receptor assessed as estrogen-induced cell proliferation at 1 uM after 9 days relative to estrogen. The class given is functional. In a few lines: as §3
Assay [13] deals with ZR-75-1. Briefly: Antiestrogenic activity in human ZR-75-1 cells expressing estrogen receptor assessed as inhibition of estrogen-induced cell proliferation at 0.1 nM after 9 days relative to estrogen. The class given is functional, cell-based.

Calls of active or inactive are those of the source. The rule behind the calls is not given here.

The inhibition is how much of the control response was suppressed. Regarding `CC(C)(O)C(=O)Nc1ccc([N+](=O)[O-])c(C(F)(F)F)c1` [HYDROXYFLUTAMIDE], the outcome in [1] and in assay [2] was inactive. Also, in assay [3], the inhibition at 1 µM stood at 94%.
The term IC50 denotes the midpoint of a concentration-inhibition curve. On to `C[C@]12CC[C@@H]3c4ccccc4CC[C@H]3[C@@H]1CC[C@@]21CCCC(=O)O1`, for which the inhibition in [4] amounted to 93%; in assay [5] it was 95%; in [7] it was 21%; in assay [8], 21%; in assay [9], 25%; in assay [10], 64%. Further, the IC50 in [6] was determined as 10 nM.
For the compound `CC1CC[C@@]2(CC[C@H]3[C@@H]4CCc5ccccc5[C@H]4CC[C@@]32C)OC1=O` (stereo not given in full), the inhibition in [4] is 91%; in assay [5] it was 94%; in assay [7], 21%; in [8], 21%; in assay [9] it was 25%; in assay [10], 64%. Besides, the IC50 in assay [6] amounted to 6.1 nM.
As for `CCCCN(C)C(=O)CCCCCCCCCC[C@@H]1Cc2cc(O)ccc2[C@H]2CC[C@]3(C)[C@@H](O)[C@H](Cl)C[C@H]3[C@H]12`, the result in assay [11] and in assay [12] was inactive. In addition, the outcome in [13] was Active.
